# Assay results from ChEMBL document CHEMBL2401724, “Synthesis and structure--activity relationships of N²-alkylated quaternary β-carbolines as novel antitumor agents” (Eur J Med Chem, 2013).
# What was measured:
# 769-P = experiment: Cytotoxicity against human 769-P cells by MTT assay; type: functional, cell-based
# In short: (§1)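 Cell lines were cultured in 96-well microtitre plates at 37 °C in humidified 5% CO₂. Compounds were dissolved in DMSO, at ≤2% (v/v) final in the growth medium. Viability was read by MTT staining, expressed relative to untreated cells.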
# HepG2 = experiment: Cytotoxicity against human HepG2 cells by MTT assay; type: functional, cell-based; in short: as §1
# BGC-823 = experiment: Cytotoxicity against human BGC823 cells by MTT assay; type: functional, cell-based; in short: as §1
# MCF7 = experiment: Cytotoxicity against human MCF7 cells by MTT assay; type: functional, cell-based; in short: as §1
# [1] = Cytotoxicity against human ECA109 cells by MTT assay; type: functional, cell-based; conditions: ECa-109; in short: as §1
# SK-OV-3 = experiment: Cytotoxicity against human SKOV3 cells by MTT assay; type: functional, cell-based; in short: as §1
# HT-29 = experiment: Cytotoxicity against human HT-29 cells by MTT assay; type: functional, cell-based; in short: as §1
# A-375 = experiment: Cytotoxicity against human A375 cells by MTT assay; type: functional, cell-based; in short: as §1
# [2] = Acute toxicity in ip dosed C57BL/6 mouse after 14 days; type: organism-based; conditions: in vivo
# In short: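 C57BL/6 mice (9–12 weeks, 18–22 g), single i.p. dose; watched continuously for 2 h, intermittently over 24 h, then occasionally to day 14 for behaviour, deaths and delayed effects. Survivors killed at day 14; heart, liver, kidneys inspected macroscopically, early deaths also examined. LD50 derived graphically.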
# CWR22R = experiment: Cytotoxicity against human 22Rv1 cells by MTT assay; type: functional, cell-based; in short: as §1
# [3] = Cytotoxicity against mouse LLC cells by MTT assay; type: functional, cell-based; conditions: Lewis lung carcinoma; in short: as §1
# [4] = Antitumor activity against mouse Sarcoma 180 cells allografted in mouse assessed as tumor growth inhibition at 6 mg/kg, ip qd administered for 7 days measured after 21 days relative to control; type: functional; conditions: Sarcoma-180, ip, route intraperitoneal, read-out: TGI
# In short: (§2)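 Tumour cells (S180 sarcoma or Lewis lung) were first grown in mice for 7 days, then harvested. Viable cells (2 × 10⁶/mouse) were injected s.c. into the armpit. Groups of 10 female mice received the compound i.p. once daily for 7 consecutive days, starting 24 h after inoculation. Cyclophosphamide 30 mg/kg served as positive control and vehicle as negative control. Body weights were taken every 3 days. Mice were killed on day 21 post-inoculation, and tumours were excised and weighed to calculate the inhibition rate versus control.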
# [5] = Antitumor activity against mouse Sarcoma 180 cells allografted in mouse assessed as tumor growth inhibition at 0.5 mg/kg, ip qd administered for 7 days measured after 21 days relative to control; type: functional; conditions: Sarcoma-180, ip, route intraperitoneal, read-out: TGI; in short: as §2
# [6] = tested on: Lewis lung carcinoma cell line; experiment: Antitumor activity against mouse LLC cells allografted in mouse assessed as tumor growth inhibition at 0.5 mg/kg, ip qd administered for 7 days measured after 21 days relative to control; type: functional; conditions: route intraperitoneal, read-out: TGI; in short: as §2
# [7] = tested on: Lewis lung carcinoma cell line; experiment: Antitumor activity against mouse LLC cells allografted in mouse assessed as tumor growth inhibition at 1.25 mg/kg, ip qd administered for 7 days measured after 21 days relative to control; type: functional; conditions: route intraperitoneal, read-out: TGI; in short: as §2
# [8] = Antitumor activity against mouse Sarcoma 180 cells allografted in mouse assessed as tumor growth inhibition at 1.25 mg/kg, ip qd administered for 7 days measured after 21 days relative to control; type: functional; conditions: Sarcoma-180, ip, route intraperitoneal, read-out: TGI; in short: as §2
# [9] = tested on: Lewis lung carcinoma cell line; experiment: Antitumor activity against mouse LLC cells allografted in mouse assessed as tumor growth inhibition at 30 mg/kg, ip qd administered for 7 days measured after 21 days relative to control; conditions: read-out: TGI
# [10] = Antitumor activity against mouse Sarcoma 180 cells allografted in mouse assessed as tumor growth inhibition at 30 mg/kg, ip qd administered for 7 days measured after 21 days relative to control; conditions: Sarcoma-180, ip, read-out: TGI
Compound,IC50 (769-P),IC50 (HepG2),IC50 (BGC-823),IC50 (MCF7),IC50 [1],IC50 (SK-OV-3),IC50 (HT-29),IC50 (A-375),LD50 at 336 h [2],IC50 (CWR22R),IC50 [3],inhibition in vivo at 6 mg/kg [4],inhibition in vivo at 0.5 mg/kg [5],inhibition in vivo at 0.5 mg/kg [6],inhibition in vivo at 1.25 mg/kg [7],inhibition in vivo at 1.25 mg/kg [8],inhibition in vivo at 30 mg/kg [9],inhibition in vivo at 30 mg/kg [10]
Clc1cccc(C[n+]2ccc3c4ccccc4n(CCCc4ccccc4)c3c2)c1.[Br-],21.9 µM,19 µM,9.8 µM,14.3 µM,7.9 µM,13.8 µM,16.5 µM,24.6 µM,30 mg/kg,9.7 µM,6.5 µM,43.5%,,,,,,
O=[N+]([O-])c1ccc(C[n+]2ccc3c4ccccc4n(CCCc4ccccc4)c3c2)cc1,8.3 µM,19.9 µM,39.7 µM,24.5 µM,7.6 µM,17.4 µM,12.6 µM,12.3 µM,,5.6 µM,2.2 µM,,,,,,,
c1ccc(CCCn2c3ccccc3c3cc[n+](CCc4ccccc4)cc32)cc1,14 µM,14 µM,10.4 µM,12.5 µM,8.1 µM,8.4 µM,3.3 µM,12.2 µM,,4 µM,< 2 µM,,,,,,,
c1ccc(CCCn2c3ccccc3c3cc[n+](CCCc4ccccc4)cc32)cc1,3.3 µM,4 µM,9.4 µM,3.7 µM,5.3 µM,10.8 µM,3.4 µM,3.2 µM,,4.9 µM,< 2 µM,,,,,,,
Cc1c2c(cc[n+]1Cc1ccccc1)c1ccccc1n2CCCc1ccccc1.[Br-],5.3 µM,5.8 µM,6.9 µM,7 µM,6.8 µM,7.6 µM,14.6 µM,8.5 µM,2.5 mg/kg,1.8 µM,< 2 µM,,51%,33.1%,,,,
c1ccc(CCCn2c3ccccc3c3cc[n+](Cc4ccccc4)c(-c4ccccc4)c32)cc1,3 µM,4.8 µM,< 2 µM,3.7 µM,5.1 µM,< 2 µM,10.8 µM,5.9 µM,,3.7 µM,< 2 µM,,,,,,,
COc1ccc(-c2c3c(cc[n+]2Cc2ccccc2)c2ccccc2n3CCCc2ccccc2)cc1.[Br-],< 2 µM,3.3 µM,3.2 µM,2.2 µM,12.3 µM,5.2 µM,2.4 µM,< 2 µM,6.25 mg/kg,1.8 µM,< 2 µM,,,,23.9%,41.4%,,
c1ccc(CCCn2c3ccccc3c3cc[n+](Cc4ccccc4)c(-c4ccsc4)c32)cc1,14.6 µM,36.7 µM,4 µM,29.2 µM,27.2 µM,14.6 µM,31.3 µM,27.9 µM,,8.4 µM,3.1 µM,,,,,,,
Cn1c2ccccc2c2cc[n+](Cc3ccccc3)cc21,22.5 µM,> 100 µM,13.2 µM,> 100 µM,95.9 µM,55.2 µM,59.1 µM,37.3 µM,,8.4 µM,8.4 µM,,,,,,,
CCn1c2ccccc2c2cc[n+](Cc3ccccc3)cc21,38.5 µM,> 100 µM,> 100 µM,> 100 µM,36.7 µM,27.6 µM,> 100 µM,54.3 µM,,5.6 µM,5.1 µM,,,,,,,
CC(C)n1c2ccccc2c2cc[n+](Cc3ccccc3)cc21,30.8 µM,58.7 µM,61.5 µM,54.8 µM,7.6 µM,6.6 µM,> 100 µM,24.5 µM,,3.6 µM,< 2 µM,,,,,,,
C=CCn1c2ccccc2c2cc[n+](Cc3ccccc3)cc21,21.9 µM,67.8 µM,> 100 µM,72.6 µM,21.4 µM,12.6 µM,> 100 µM,11.3 µM,,< 2 µM,4.6 µM,,,,,,,
CCCCn1c2ccccc2c2cc[n+](Cc3ccccc3)cc21,19.8 µM,29 µM,68.1 µM,34.1 µM,8.6 µM,4.7 µM,83.8 µM,19.6 µM,,< 2 µM,< 2 µM,,,,,,,
CC(C)Cn1c2ccccc2c2cc[n+](Cc3ccccc3)cc21,11.6 µM,36.6 µM,60.7 µM,39.2 µM,35.7 µM,27.7 µM,87.7 µM,28.4 µM,,9.6 µM,8 µM,,,,,,,
CCCCCCn1c2ccccc2c2cc[n+](Cc3ccccc3)cc21,2.7 µM,13.9 µM,5.2 µM,11.1 µM,13.9 µM,7.3 µM,16 µM,6.8 µM,,< 2 µM,< 2 µM,,,,,,,
CCCCCCCCn1c2ccccc2c2cc[n+](Cc3ccccc3)cc21,< 2 µM,6.5 µM,2.5 µM,4.1 µM,5.1 µM,3.2 µM,10.9 µM,3.1 µM,,2.9 µM,< 2 µM,,,,,,,
Fc1ccc(Cn2c3ccccc3c3cc[n+](Cc4ccccc4)cc32)cc1,6 µM,23.4 µM,6.3 µM,17.8 µM,35.4 µM,10.5 µM,28.9 µM,4.7 µM,,3.5 µM,< 2 µM,,,,,,,
Clc1cccc(Cn2c3ccccc3c3cc[n+](Cc4ccccc4)cc32)c1,3.5 µM,16.5 µM,20.3 µM,20.3 µM,23.3 µM,7.9 µM,26.9 µM,7 µM,,4.2 µM,< 2 µM,,,,,,,
COc1ccc(Cn2c3ccccc3c3cc[n+](Cc4ccccc4)cc32)cc1.[Br-],7.6 µM,15.9 µM,17.8 µM,18.7 µM,54.3 µM,19.9 µM,19.2 µM,9.5 µM,19.5 mg/kg,4.8 µM,4.2 µM,,,,,,,
C[n+]1ccc2c3ccccc3n(CCCc3ccccc3)c2c1,19.9 µM,90.8 µM,40.6 µM,75.6 µM,60 µM,> 100 µM,97.3 µM,41.5 µM,,4.3 µM,2.4 µM,,,,,,,
CC[n+]1ccc2c3ccccc3n(CCCc3ccccc3)c2c1,34.2 µM,92.1 µM,88 µM,98.7 µM,55.5 µM,> 100 µM,54.2 µM,45.1 µM,,2.5 µM,4.3 µM,,,,,,,
CCCC[n+]1ccc2c3ccccc3n(CCCc3ccccc3)c2c1,13.4 µM,45.5 µM,15.4 µM,38.7 µM,41.5 µM,15.8 µM,62.7 µM,12.2 µM,,3.4 µM,< 2 µM,,,,,,,
CCCCCC[n+]1ccc2c3ccccc3n(CCCc3ccccc3)c2c1,2.5 µM,4.3 µM,2.3 µM,3.9 µM,2.5 µM,< 2 µM,2.3 µM,2.9 µM,,2.2 µM,< 2 µM,,,,,,,
CCCCCCCC[n+]1ccc2c3ccccc3n(CCCc3ccccc3)c2c1,< 2 µM,4.7 µM,7.4 µM,2.9 µM,22.8 µM,5.9 µM,18.6 µM,< 2 µM,,4.3 µM,< 2 µM,,,,,,,
CCCCCCCCCC[n+]1ccc2c3ccccc3n(CCCc3ccccc3)c2c1,< 2 µM,< 2 µM,57 µM,< 2 µM,23.2 µM,57 µM,31.3 µM,< 2 µM,,6.9 µM,15.7 µM,,,,,,,
O=P1(N(CCCl)CCCl)NCCCO1 (stereo unspecified) [CYCLOPHOSPHAMIDE ANHYDROUS],,,,,,,,,,,,,,,,,87.3%,85.6%
